Results as given in ChEMBL document CHEMBL1153615, “Antiproliferative activity of arborescidine alkaloids and derivatives” (Eur J Med Chem, 2009).
pIC50: −log10 of the molar value.

How the values were obtained:
MRC5 = assay: Cytotoxicity against human MRC5 cells after 3 days by MTT assay; assay type: cell-based; conditions: MRC5, 72 h
Summary of the method: (§1)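 Human ATCC lines (MRC-5 normal lung fibroblasts, AGS gastric adenocarcinoma, HL-60 leukemia, SK-MES-1 lung cancer, J82 bladder carcinoma) seeded at 50,000 cells/mL in 96-well plates. Compounds added one day later in medium at 0 up to 100 µM for 3 days. Read-out by MTT reduction against untreated controls, with etoposide as reference. IC50 reported for S- and R-configured compounds.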

AGS = assay: Cytotoxicity against human AGS cells after 3 days by MTT assay; assay type: functional, cell-based; conditions: 72 h; summary of the method: as §1
J82 = assay: Cytotoxicity against human J82 cells after 3 days by MTT assay; assay type: functional, cell-based; conditions: J82, 72 h; summary of the method: as §1
SK-MES-1 = assay: Cytotoxicity against human SKMES1 cells after 3 days by MTT assay; assay type: functional, cell-based; conditions: SK-MES-1, 72 h; summary of the method: as §1
HL-60 = assay: Cytotoxicity against human HL60 cells after 3 days by MTT assay; assay type: functional, cell-based; conditions: HL-60, 72 h; summary of the method: as §1
KB = assay: Cytotoxicity against human KB cells at 30 uM; assay type: functional

Compound	pIC50 (MRC5)	pIC50 (AGS)	pIC50 (J82)	pIC50 (SK-MES-1)	pIC50 (HL-60)	Activity (KB)
CN1CCc2c3n(c4cc(Br)ccc24)[C@@H](O)CCC[C@@H]31	4.50	4.51	< 4.00	< 4.00	< 4.00	100%
CN1CCc2c3n(c4cc(Br)ccc24)C=CCC[C@@H]31	< 4.00	< 4.00	4.34	4.04	< 4.00	100%
Brc1ccc2c3c([nH]c2c1)[C@@H]1CCCCN1CC3 [ARBORESCIDINE A]	4.15	4.19	< 4.00	< 4.00	4.46	100%
C=CCCCC1c2[nH]c3cc(Br)ccc3c2CCN1C (stereo not given)	4.10	4.16	4.10	4.12	< 4.00	–
COC(=O)N1CCc2c([nH]c3cc(Br)ccc23)[C@@H]1CCCC(O)CO (stereo not given in full)	< 4.00	< 4.00	< 4.00	< 4.00	< 4.00	–
C=CCCC[C@@H]1NCCc2c1[nH]c1cc(Br)ccc21	4.74	5.06	4.72	4.90	< 4.00	–
C=CCCC[C@@H]1NCCc2c1[nH]c1ccccc21	4.70	4.84	4.59	4.72	4.16	–
COC(=O)N1CCc2c([nH]c3cc(Br)ccc23)[C@@H]1CCCC=O	4.27	4.67	4.13	4.32	4.00	–
CN1CCc2c3n(c4ccccc24)[C@@H](O)CCC[C@@H]31 [DESBROMOARBORESCIDINE C]	< 4.00	< 4.00	< 4.00	< 4.00	< 4.00	–
COC(=O)N1CCc2c3n(c4ccccc24)[C@@H](O)CCC[C@@H]31	4.45	4.77	4.14	4.60	4.02	–
COC(=O)N1CCc2c([nH]c3ccccc23)[C@@H]1CCCC(O)CO (stereo not given in full)	< 4.00	4.20	< 4.00	4.05	< 4.00	–
C=CCCCC1=NCCc2c1[nH]c1cc(Br)ccc21	4.40	4.57	4.41	4.40	< 4.00	–
C=CCCCC1c2[nH]c3ccccc3c2CCN1C (stereo not given)	4.37	4.46	4.12	4.23	< 4.00	–
C=CCCC[C@H]1c2[nH]c3ccccc3c2CCN1C(=O)OC	< 4.00	< 4.00	< 4.00	< 4.00	< 4.00	–
C=CCCCC1=NCCc2c1[nH]c1ccccc21	4.35	4.39	4.32	4.44	< 4.00	–
COc1cc([C@@H]2c3cc4c(cc3[C@@H](O[C@@H]3O[C@@H]5CO[C@@H](C)O[C@H]5[C@H](O)[C@H]3O)[C@H]3COC(=O)[C@H]23)OCO4)cc(OC)c1O [ETOPOSIDE]	–	–	5.60	5.55	–	–
COC(=O)N1CCc2c3n(c4cc(Br)ccc24)[C@@H](O)CCC[C@@H]31	4.22	4.64	4.79	4.74	< 4.00	–
CN1CCc2c3n(c4ccccc24)C=CCC[C@@H]31 [DESBROMOARBORESCIDINEB]	4.20	4.38	4.53	4.49	< 4.00	–
